# Screens as filed in PubChem.
# CHO parental Ca – signal in parental CHO cells, OX1R antagonist counter-screen; parental CHO-K1, ATP-induced calcium, Fluo-8 fluorescence; 330,000 compounds, 0.63% hits; AID 463079; inhibition, % at 5.6 µM;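 active = inhibition above that plate's mean sample inhibition plus 3 SD, cut at about 26% in these data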;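 also: 0% = ATP-challenged DMSO wells and 100% = DMSO wells without ATP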
#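 material = parental CHO cells | also added = ATP as calcium-mobilizing challenge | dosing = single point at 5.6 µM | detection = intracellular calcium via Fluo-8 no-wash fluorescent dye | read-out = % inhibition | benchmarks = low control ATP plus DMSO, high control DMSO only | repeats = one well per compound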
# TAAR1 antag – antagonists of human TAAR1; Q96RJ0; CHO RD-HGA16 TAAR1, Fluo-8 calcium fluorescence, antagonist; inhibition, % at 3 µM; 360,000 compounds, 1.5% hits;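 active = inhibition above a per-plate cutoff, the mean inhibition of test compounds on that plate plus 3 SD, cut at about 49% in these data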;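 also: 0% = DMSO plus EC80 beta-PEA response and 100% = DMSO alone without agonist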
# Target sequence (Q96RJ0 whole entry, looked up): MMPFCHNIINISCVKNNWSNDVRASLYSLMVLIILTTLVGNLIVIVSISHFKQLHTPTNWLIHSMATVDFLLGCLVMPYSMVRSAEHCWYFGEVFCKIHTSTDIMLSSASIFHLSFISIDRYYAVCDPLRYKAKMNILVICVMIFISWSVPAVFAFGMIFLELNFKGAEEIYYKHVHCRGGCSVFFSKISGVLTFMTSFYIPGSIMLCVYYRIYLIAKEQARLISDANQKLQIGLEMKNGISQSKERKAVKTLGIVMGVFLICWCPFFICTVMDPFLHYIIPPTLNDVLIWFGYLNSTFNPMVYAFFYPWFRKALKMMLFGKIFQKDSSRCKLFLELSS
#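 Test system – hTAAR1-expressing CHO RD-HGA16 cells, Gα16-coupled · Also added – β-PEA at EC80 concentration, post-compound challenge · Compound – 3 µM, single point · Incubation – dye loading 75 min at 37 °C, then 30 min room temperature · Measured by – Fluo-8 intracellular calcium dye fluorescence, real-time kinetic reads · Benchmarks – vehicle and agonist controls · Replicates – singlicate, one well per test compound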
# OX1R antag-1 – antagonists of human orexin 1 receptor (OX1R); 330,000 compounds, 1.8% hits; AID 485270; OX1R-expressing cells, FRET antagonist read-out; inhibition, % at 6.6 µM; O43613; in the data active = inhibition mostly above about 38%, no sharp cut-off; inactive = mostly below about 40%;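 also: 0% = agonist challenge alone and 100% = reference antagonist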
# OX1R antag-2 – blocks the human orexin 1 receptor | AID 434989 | 330,000 compounds, 0.43% hits | CHO/OX1R cells, Fluo-8 calcium fluorescence, orexin A | inhibition, % at 5 µM;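 active = inhibition above its plate's threshold, mean inhibition of all tested compounds on the plate plus 3 SD, cut at about 37% in these data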;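 also: 0% = orexin A challenge wells and 100% = SB-334867-A antagonist wells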
# TAAR1 agonist – agonists of human TAAR1; Q96RJ0; CHO RD-HGA16 TAAR1, Fluo-8 calcium fluorescence; vehicle wells 0%, saturating PEA agonist 100%; activation, % at 3 µM; 360,000 compounds, 0.99% hits; AID 624467;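 active = activation above the mean activation of all test compounds in the run plus 3 SD, cut at about 38% in these data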
#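 Assay system: CHO-derived RD-HGA16 cells with stable Gα16 and human TAAR1; timing: 17-24 h seeding, 75 min 37 °C dye, 30 min RT; read-out: % activation from peak over basal fluorescence ratio, DMSO-to-PEA scaled; measured by: kinetic Fluo-8 calcium fluorescence; benchmarks: low control DMSO, high control PEA (EC100); doses: 3 µM single concentration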
# GPR7 antag – blocks human GPR7 receptor signaling. P48145. GPR7-expressing cells, fluorescence antagonist assay. inhibition, % at 4.4 µM. 290,000 compounds, 1.1% hits. AID 1861; in the data active = inhibition above about 16%, passing the limit was not always enough;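 also: cells stimulated with the agonist NPW; 0% = agonist with vehicle and 100% = vehicle without agonist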
# Target sequence (P48145 whole entry, looked up): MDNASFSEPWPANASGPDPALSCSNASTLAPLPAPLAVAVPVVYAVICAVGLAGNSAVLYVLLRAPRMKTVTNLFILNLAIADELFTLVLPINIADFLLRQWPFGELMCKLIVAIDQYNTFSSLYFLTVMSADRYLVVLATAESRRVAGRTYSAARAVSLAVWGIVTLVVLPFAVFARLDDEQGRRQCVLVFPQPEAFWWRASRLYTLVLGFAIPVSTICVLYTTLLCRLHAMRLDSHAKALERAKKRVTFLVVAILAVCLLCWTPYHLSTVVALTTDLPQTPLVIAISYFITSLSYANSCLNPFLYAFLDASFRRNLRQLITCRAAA
# Starred values were filed as active, the others as inactive; · = no result shown. The list is not random: actives were taken first. Their share in the collection is about 4.6%.
SMILES,CHO parental Ca,TAAR1 antag,OX1R antag-1,OX1R antag-2,TAAR1 agonist,GPR7 antag
CCN(c1ccccc1)S(=O)(=O)c1ccc(Cl)c(NC(=O)CSc2nc(N)cc(=O)[nH]2)c1,·,-29,·,·,5,·
CCOc1ccc(OCC(=O)OCC(=O)NNC(=O)c2ccc([N+](=O)[O-])cc2)cc1,7,2,57*,3,1,·
C=CCn1c(Cc2ccccc2)nc2c(cnn2-c2ccccc2)c1=O,39*,23,13,6,1,-2
COc1ccc(NC(=O)Nc2ccc3c(c2)CCC3)cc1OC,5,17,37,-11,5,-7
O=C(Nc1cccc(NC(=O)c2nccc3ccccc23)c1)c1ccco1,-1,28,54*,-26,21,·
COc1ccc(S(=O)(=O)N(C)[C@H]2C[C@H]3c4cc(-c5ccccc5)ccc4CCN3C(=O)[C@H]2[C@H](C)O)cc1,·,56*,·,·,8,·
CC(=O)OC[C@]12CC[C@H]3[C@@](C)(CC[C@H]4C(C)(C)CCC[C@]34C)[C@@H]1C[C@H](C1=CC(=O)O[C@@H]1OC(C)=O)O2,64*,·,0,19,·,·
COCCC1CCCCN1C(=O)c1cc(COc2ccc(-n3cncn3)cc2)on1 (stereo unspecified),53*,10,47,22,6,14
O=C(N/N=C/c1sc(N2CCOCC2)nc1-c1ccccc1)c1cccc(S(=O)(=O)N2CCCC2)c1,-10,52*,18,-5,14,-17
O=c1c2c([N+](=O)[O-])cc([N+](=O)[O-])cc2sn1Cc1ccccc1,54*,28,35,71*,32,5
Cc1ccc(NC(=O)CN2C(=O)NC3(CCCc4ccccc43)C2=O)c([N+](=O)[O-])c1 (stereo unspecified),-1,-13,54*,-6,6,9
CC(C)(C)C(=O)COC(=O)c1ccc(N)c([N+](=O)[O-])c1,-6,0,19,-1,5,-10
COc1cccc(CNc2nc3cc(C(C)=C(C)C)sc3c(=O)n2C)c1,·,-20,·,·,3,·
CCC(=O)N1CC2(CC(c3cccc([N+](=O)[O-])c3)=NO2)C[C@H]1C(=O)NCC(N)=O (stereo partly specified),-5,-5,66*,0,10,1
O=C(Nc1nc2ccc(S(=O)(=O)N3CCCC3)cc2s1)C1CCCCC1,-9,8,8,2,43*,29
O=Nc1c(O)n(Cc2ccccc2)c2ccccc12,7,-14,6,-5,0,-14
O=C1Nc2ccccc2S/C1=C/c1cccs1,-8,-17,61*,-5,-2,-12
O=C(Nc1ccc(-c2nc3ccccc3o2)c(O)c1)c1cc(-n2cnnc2)ccc1Cl,32*,29,17,11,10,-5
COCCCNCCOCCOc1ccc(Cl)cc1C(C)(C)C,-7,10,4,-7,16,35*
Cc1nc(NC(=O)c2ccccc2)sc1-c1csc(NCc2ccccc2)n1,-14,8,21,-17,0,1
CCCCCc1c(-c2cccc(Cl)c2)ncn1CCc1ccccc1OC,·,-27,·,·,4,·
CCOc1ccc(CN(C)C(=O)NNC(=O)c2ccc(C)cc2)cc1OC,4,-7,14,-10,0,0
O=[N+]([O-])c1cc2c(cc1/C=N/n1cnnc1)OCO2,-6,10,77*,6,8,-13
Cc1ccc(-c2nc(CSCC(=O)N3CCCC3)c(C)o2)cc1,-9,-9,14,-10,15,-3
O=S(=O)(NCC1CCCO1)c1ccc(-c2ccc(S(=O)(=O)NCC3CCCO3)cc2)cc1 (stereo unspecified),41*,16,21,40*,9,3
SMILES,CHO parental Ca,TAAR1 antag,OX1R antag-1,OX1R antag-2,TAAR1 agonist,GPR7 antag
CCCCOCC1CN(CCCC)S(=O)(=O)c2c(Oc3ccc(C(C)C)cc3)cccc2O1 (stereo unspecified),·,-15,·,·,5,·
COc1ccc(OC)c(CN2C(=O)c3ccccc3C2c2nnnn2-c2ccc3c(c2)OCCO3)c1 (stereo unspecified),·,-16,·,·,5,·
Cc1csc(NC(=O)C2=NN(c3ccccc3)C(=O)CC2)n1,-10,7,20,-13,9,20
O=C1[C@@H](Oc2ccccc2)[C@@H](c2cnc3ccccc3c2)N1c1ccccc1,-10,11,41*,17,-1,·
COC(=O)C1=C(C)N(Cc2ccc(C(F)(F)F)cc2)C(=NCc2ccc(OC)cc2)NC1c1ccccc1C(F)(F)F (stereo unspecified),·,-15,·,·,14,·
C=CCc1c(C)nc(SCC(=C)C)[nH]c1=O,2,8,4,5,0,-16
CCN1/C(=C/c2ccc3cc(C)ccc3[n+]2CC)Sc2ccc3sccc3c21,48*,·,27,29,·,·
Nc1sccc1C(=O)NC1CC1,·,-11,·,·,2,·
CNc1nc2cc([N+](=O)[O-])c([N+](=O)[O-])cc2nc1NC,59*,8,45,27,16,21
CC(=O)N1CCN(CC(=O)Nc2cc([N+](=O)[O-])ccc2Cl)CC1,-10,-4,58,0,0,-7
O=C(NCCC(=O)N1CCN(c2ccccn2)CC1)c1ccc([N+](=O)[O-])cc1,-10,-21,35*,-5,7,·
COc1cc(/C=C2\CCOC2=O)cc(OC)c1OC,-3,-7,9,-2,-1,3
COc1cccc(NC(=O)CNC(C)CCC(C)C)c1 (stereo unspecified),-7,4,14,-3,38*,-7
CCc1ccc(-c2cc(C)no2)cc1S(=O)(=O)N1CCOc2ccccc21,-19,3,49*,-27,3,-5
COc1ccccc1CNn1c(-c2cccc(C)c2)nc2ccccc2c1=O,-36,43,51*,18,11,-18
CC(CCC(C)C(C)(C)C)[C@@H]1CC[C@H]2C3C[C@H](OS(O)(=S)=S)[C@H]4C[C@H](OS(O)(=S)=S)[C@@H](OS(O)(=S)=S)C[C@]4(C)[C@H]3CC[C@]12C (stereo partly specified) (tested in a mixture with another compound),84*,·,66*,101*,·,·
COc1cc(Nc2cc(C)n(-c3cc(OC)cc(OC)c3)c(=O)c2)cc(OC)c1,·,17,·,·,-2,·
O=C(Nc1ccccc1C(F)(F)F)c1cc(-c2cccc(O)c2)on1,51*,16,9,3,7,-11
O=C(COc1ncnc2scc(-c3ccccc3)c12)NC1CCCc2ccccc21 (stereo unspecified),-9,-9,73*,8,1,-16
CCOC(=O)CC(NC(=O)Cn1nnc(-c2ccccc2Cl)n1)c1ccc(OC)cc1 (stereo unspecified),-18,-3,10,-10,46*,20*
CS(=O)(=O)N(CC(=O)N1CCN(Cc2ccccc2)CC1)Cc1ccccc1,2,-3,9,-4,3,16*
O=C(O)C1C2C=CC(C2)C1C(=O)NCCc1ccncc1 (stereo unspecified),1,-3,6,-5,36,21
O=C(NCCc1ccc(Cl)cc1)C1CC(=O)N(CCc2ccccc2)C1 (stereo unspecified),-11,-20,-3,-1,13,16
